Records with an inconclusive call do not appear.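 How the source made its calls, unless noted: active means growth inhibition above 25% in both replicates, a cutoff set 3 SD above the mean; inconclusive means above 25% in only one replicate; inactive means the rest.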
Tests used:
[1] = OD615 S. cerevisiae growth inhibition, permissive medium, pilot counter-assay, permissive growth control for S. cerevisiae lifespan shortening project (AID 705); conditions: OD615, 24 h, at 10 µM, hits give high values
Summary of the method: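 System: Engineered DeaD yeast | Buffer or medium: SC raffinose/galactose permissive medium | Incubation: Cells pre-grown 4 h, then 24 h compound exposure, 30 °C humidified | Measured by: Absorbance (optical density) at 615 nm | Read-out: Reduction in yeast growth (OD615)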

[2] = Restrictive medium S. cerevisiae growth inhibition, OD615, pilot screen of yeast lifespan reduction project, restrictive growth control (AID 706;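 active means growth inhibition above a set limit, 3 SD over mean compound inhibition, in both replicates, cut at about 43% in these data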;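 further: modified DeaD lifespan yeast strain shifted to restrictive glucose medium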); conditions: OD615, 48 h, at 10 µM, hits give high values
Summary of the method: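 Material: modified S. cerevisiae; Medium: glucose-based CSMM-D restrictive medium; Compound dosing: one concentration, 10 µM final, 0.25% DMSO; Incubation: 48 h compound exposure at 30 °C; Measured by: OD615.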

[3] = viability gain of MRP-1-high H69AR cells under doxorubicin, pilot screen, MRP-1 activator project, CellTiter-Glo, duplicate (AID 807;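 active means viability increase at or above a cutoff of the median across tested compounds plus 3 SD, cut at about 8.5% in these data, passing the limit was not always enough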;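 further: compound pretreatment 18-22 h then 72 h combined with doxorubicin; 0% = doxorubicin alone and 100% = vehicle without doxorubicin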); conditions: H69AR viability with doxorubicin, CellTiter-Glo luminescence; at 10 µM; hits give high values
[4] = growth suppression of beta-catenin knockout HCT116, pilot screen, human colon tumor cells (AID 823;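 active means cell viability at or below a set limit in both duplicate runs, the limit being the all-compound median minus 4 SD, cut at about 23% in these data, passing the limit was not always enough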;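 further: 0% = wells killed by 20 µM Hyamine and 100% = untreated DMSO cell wells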); conditions: CellTiter-Glo, 60 h, at 10 µM, hits give low values
[5] = growth suppression of PTEN-deleted HCT116, pilot screen, cell-based, HCT116 clonal line, CellTiter-Glo (AID 824;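 active means viability at or below 27.92% in each of two runs, the all-compound median minus 4 SD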;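 further: 0% = 20 µM Hyamine control and 100% = vehicle cell control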); conditions: 60 h, at 10 µM, hits give low values
[6] = inhibitors of the yeast RAM network, pilot screen, dse1pr::URA3 reporter, 5-FOA selection (AID 869;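 active means inhibition over a set limit, the all-compound mean plus 3 SD, in both replicate runs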;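 further: 0% = DMSO wells with no growth and 100% = 10 µM 1-NA-PP1 with full growth; RAM network block rescues cells from 5-FOA so hits raise OD615 growth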); conditions: S. cerevisiae dse1pr::URA3 5-FOA growth, OD615, 2 d; at 10 µM; hits give high values; strain carries analog-sensitive mutant Cbk1 kinase

Cn1c(-n2c(CCCN3C(=O)c4ccccc4C3=O)nc3ccccc3c2=O)nc2ccccc21
inactive: growth inhibition [1] -1.74% | growth inhibition [2] 2.53% | viability increase [3] -3.91% | viability [4] 84.5% | viability [5] 87.2% | inhibition [6] 2.62%

CCCOC(=O)c1ccc(NC(=O)CCC(=O)OCC)cc1
inactive: growth inhibition [1] -2.93% | growth inhibition [2] 0.845% | viability increase [3] -0.37% | viability [4] 98.8% | viability [5] 98.6% | inhibition [6] 2.24%

CCCOc1cccc(C(=O)Nc2cccnc2)c1
inactive: growth inhibition [1] -6.8% | growth inhibition [2] -0.66% | viability increase [3] 3.16% | viability [4] 92.6% | viability [5] 96.2% | inhibition [6] 0.93%

N#Cc1c(NC(=O)CCCN2C(=O)c3ccccc3C2=O)oc(-c2ccccc2)c1-c1ccccc1
inactive: growth inhibition [1] -1.81% | growth inhibition [2] 1.75% | viability increase [3] 2.13% | viability [4] 101% | viability [5] 94.7% | inhibition [6] -0.33%

CCCCCCC1C(C#N)=C(N)OC2=C1C(=O)CC(C)(C)C2 (configuration not stated)
inactive: growth inhibition [1] -34.7% | growth inhibition [2] -40.1% | viability increase [3] -2.49% | viability [4] 102% | viability [5] 96.7% | inhibition [6] 0.505%

Cc1c(S(=O)(=O)N2CCc3ccccc3C2)c(=O)n(C)c(=O)n1C
inactive: growth inhibition [1] -14.9% | growth inhibition [2] -10.4% | viability increase [3] -0.16% | viability [4] 103% | viability [5] 97.9% | inhibition [6] 2.17%

CC1CCN(c2nc(-c3ccccc3)cc(C(F)(F)F)n2)CC1
inactive: growth inhibition [1] -10.7% | growth inhibition [2] -11% | viability increase [3] -1.76% | viability [4] 88.1% | viability [5] 90.6% | inhibition [6] 2.21%

COc1ccc(NC(=O)c2nnn(Cc3ccc(SC)cc3)c2N)c(OC)c1
inactive: growth inhibition [1] -1.88% | growth inhibition [2] -10.7% | viability increase [3] -0.11% | viability [4] 100% | viability [5] 93.1% | inhibition [6] 4.42%

O=C(CCS(=O)(=O)c1cccc2nonc12)N1CC(=O)N(CCc2ccccc2)C(=O)C1
inactive: growth inhibition [1] -5.67% | growth inhibition [2] -8.59% | viability increase [3] -3.51% | viability [4] 95.4% | viability [5] 92.3% | inhibition [6] -0.47%

COc1ccc(OC)c(NC(=O)C2COc3ccccc3O2)c1 (configuration not stated)
inactive: growth inhibition [1] -10.5% | growth inhibition [2] -6.21% | viability increase [3] -2.23% | viability [4] 82.7% | viability [5] 80.3% | inhibition [6] 0.25%

CCN1CCN(CC(=O)Nc2cccc(C)c2)C(=O)C1=O
inactive: growth inhibition [1] -9.91% | growth inhibition [2] -0.21% | viability increase [3] -1.01% | viability [4] 99.6% | viability [5] 95.6% | inhibition [6] 1.27%

CCOC(=O)C1Cn2c(nc3c(c2=O)C2(CCCC2)Cc2ccccc2-3)S1 (configuration not stated)
inactive: growth inhibition [1] -15.5% | growth inhibition [2] -1.87% | viability increase [3] -3.9% | viability [4] 84.2% | viability [5] 77.4% | inhibition [6] 2.23%

COc1cc(Cl)c(S(=O)(=O)N2CCN(Cc3ccc4c(c3)OCO4)CC2)cc1Cl
inactive: growth inhibition [1] -9.75% | growth inhibition [2] -4.02% | viability increase [3] -2.17% | viability [4] 84.2% | viability [5] 82.2% | inhibition [6] 1.04%

O=S1(=O)C=C(SCCN2CCCCC2)c2ccccc21
inactive: growth inhibition [1] -4.08% | growth inhibition [2] -20.4% | viability increase [3] -7.06% | viability [4] 61.6% | viability [5] 66.9% | inhibition [6] 1.29%

C=CCSc1nnc2c(n1)OC=Nc1ccccc1-2
inactive: growth inhibition [1] -4.68% | growth inhibition [2] 29.7% | viability increase [3] 2.06% | viability [4] 97.9% | viability [5] 101% | inhibition [6] 3.17%

C(=C\c1ccccc1)/CN1CCN(c2ncnc3c2oc2ccccc23)CC1
inactive: growth inhibition [1] -2.64% | growth inhibition [2] -6.73% | viability increase [3] -3.8% | inhibition [6] 1.36%

COc1cc(/C=C/C2=NC(=O)C(C)(C)O2)ccc1O
inactive: growth inhibition [1] -1.35% | growth inhibition [2] 6.79% | viability increase [3] -7.42% | viability [4] 65.9% | viability [5] 71.9% | inhibition [6] 0.485%

COC(=O)CSc1nc2ccc(NC(=O)CSc3nnnn3Cc3ccccc3)cc2s1
inactive: growth inhibition [1] -3.46% | growth inhibition [2] 13.8% | viability increase [3] 1.67% | viability [4] 87.2% | viability [5] 96.9% | inhibition [6] 4.05%

Cc1c(C(=O)NCc2cccs2)oc2ccc(S(=O)(=O)N3CCOCC3)cc12
inactive: growth inhibition [1] -0.625% | growth inhibition [2] -4.37% | viability increase [3] -4.32% | viability [4] 79.6% | inhibition [6] 0.46%

C=CCn1c(SCc2cc(=O)n3ccsc3n2)nc2scc(C3CC3)c2c1=O
inactive: growth inhibition [1] -3.27% | growth inhibition [2] -5.57% | viability increase [3] -3.7% | viability [5] 91.8% | inhibition [6] 2.79%

CC(C)n1c(C(=O)OCC(=O)NCc2ccc3c(c2)OCO3)cc2sccc21
inactive: growth inhibition [1] -10.2% | growth inhibition [2] -12.8% | viability increase [3] -6.26% | viability [4] 53.4% | inhibition [6] 2.71%

COc1ccc(OC)c(NC(=O)C2CCC(CNc3c(N4CCC(C)CC4)c(=O)c3=O)CC2)c1 (configuration not stated)
inactive: growth inhibition [1] -5.59% | growth inhibition [2] -11.5% | viability increase [3] -4.93% | viability [4] 70.8% | viability [5] 70.1% | inhibition [6] 0.96%

COc1ccc(Nc2nc(N)nc(CN3CCC(Cc4ccccc4)CC3)n2)cc1
inactive: growth inhibition [1] 6.83% | growth inhibition [2] -0.085% | viability increase [3] -6.58% | viability [5] 35.8% | inhibition [6] 0.1%

CCN(CC)S(=O)(=O)c1cc(-c2nnc(-c3ccc(Br)cc3)o2)ccc1Cl
inactive: growth inhibition [1] -10.3% | growth inhibition [2] -14.6% | viability increase [3] 1.36% | viability [5] 41.7% | inhibition [6] 2.41%

CCCCN(C)CCCNC(=O)Cn1c(=O)sc2ccccc21
inactive: growth inhibition [1] -8.58% | growth inhibition [2] -10.9% | viability increase [3] -3.13% | viability [5] 97.5% | inhibition [6] 1.33%

Reference: PubChem BioAssay
